FN deposition inh: fibronectin deposition inhibition; AH1F fibroblasts, Alexa488-fibronectin deposition fluorescence, overnight; inhibition, % at 12.6 µM; 350,000 compounds, 0.086% hits;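 active = mean inhibition across replicates of 30% or more, regardless of how many single replicates reach that level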;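 also: positive control wells lacked labelled fibronectin entirely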
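Material – AH1F fibroblast monolayer, labelled fibronectin deposition · Reagent – labelled fibronectin 24 nM · Timing – 1 h adhesion, overnight exposure · Measured by – fluorescence at 485 nm excitation, 525 nm emission · Read-out – inhibition of fibronectin deposition signal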
FGF22 binding: shifts melting point of recombinant human FGF22. 340,000 compounds, 1.5% hits. recombinant FGF22 thermal shift, SYPRO orange fluorescence; percent of sucrose octasulfate shift, DMSO zero. AID 651658. activity (Tm shift, normalised), % at 9.99 µM. Q9HCT0;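 active = mean Tm shift, scaled 0 neutral to 100 positive control, at about 1.3% or above, every replicate too, limit read from the data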
Target sequence (Q9HCT0 whole entry, looked up): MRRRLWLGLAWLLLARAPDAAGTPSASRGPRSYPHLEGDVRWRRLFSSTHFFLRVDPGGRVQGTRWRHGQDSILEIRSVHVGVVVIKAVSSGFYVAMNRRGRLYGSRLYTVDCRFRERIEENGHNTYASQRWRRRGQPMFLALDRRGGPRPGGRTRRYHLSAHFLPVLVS
XiGFP reactiv: X-chromosome reactivation activator. 360,000 compounds, 0.055% hits. XiGFP mouse fibroblasts, % GFP-positive cells imaging, 3 d; cells co-treated with 5-aza-dC sensitizer; scaled so ellipticine positive control = 100%. AID 743238. activation, % at 7.58 µM;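 active = mean normalized replicate activation at least 10% and every replicate at or above 10%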;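 also: 0% = median of on-plate neutral control wells and 100% = ellipticine 6 µM median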
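Schedule: 3 d treatment, 15 min room-temperature fixation; system: 68-5-11 XiGFP fibroblast line; buffer or medium: DMEM plus 5-aza-dC sensitizer; control set: ellipticine 6 µM positive control; compound: one concentration, pinned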
DENV2 CPE: protects cells from dengue virus 2 cytopathic effect; CPE inhibition, % at 9.99 µM; AID 651640; 350,000 compounds, 1.7% hits; DENV2-infected cells, cytopathic effect rescue, plate reader; in the data active = CPE inhibition above about 20%, passing the limit was not always enough; tested in BHK-21 cells;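 also: 0% = median of neutral control wells and 100% = median of positive control wells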
SIRT5 block: sirtuin-5 (human) deacylase inhibition | inhibition, % at 15 µM | 330,000 compounds, 1.1% hits | Purified SirT5, succinyl-peptide AMC, trypsin-coupled fluorescence | Q9NXA8 | AID 652115; in the data active = inhibition above about 15%
Target sequence (Q9NXA8 whole entry, looked up): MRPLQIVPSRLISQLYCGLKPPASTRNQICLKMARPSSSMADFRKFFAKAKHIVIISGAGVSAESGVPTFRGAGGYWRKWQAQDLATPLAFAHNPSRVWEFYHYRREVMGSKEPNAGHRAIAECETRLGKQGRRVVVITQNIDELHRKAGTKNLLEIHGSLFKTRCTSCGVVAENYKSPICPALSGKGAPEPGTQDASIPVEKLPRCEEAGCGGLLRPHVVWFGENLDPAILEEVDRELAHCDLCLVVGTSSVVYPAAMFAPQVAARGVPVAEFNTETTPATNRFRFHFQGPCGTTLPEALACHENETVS
ARNT TACC3 PPI: disrupts binding between human ARNT and TACC3; Q9Y6A5; AlphaScreen His-ARNT PAS-B/GST-TACC3 binding, luminescence; TACC3 fragment carries E629A point mutation; inhibition, % at 9.99 µM; 390,000 compounds, 0.66% hits; AID 623870;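 active = mean inhibition of replicates at least 50% and at least half of replicates each reaching 50%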;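 also: 0% = complete ARNT plus TACC3 wells and 100% = ARNT alone without TACC3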
* hit, by the source's call; . = no result given; ! = a repeat was not active. Shown are actives, neighbours in structure and some others; about 3.8% of the full set was active somewhere.

SMILES | FN deposition inh | FGF22 binding | XiGFP reactiv | DENV2 CPE | SIRT5 block | ARNT TACC3 PPI
O=C(CN=C1NS(=O)(=O)c2ccccc21)OCC(=O)c1cc(F)ccc1F | 0.6 | 43.0* | 0.2 | -6.4 | -0.7 | -0.4
CCOC(=O)N(C)C[C@@H]1OCc2cnnn2CCCC(=O)N([C@@H](C)CO)C[C@@H]1C | 3.7 | -0.2 | -0.1 | 70.1*! | -0.4 | -5.2
C[C@H](NC(=O)[C@H]1N[C@H]2c3ccc(-c4cccnc4)c(=O)n3C[C@H]2[C@@H]1CO)c1ccccc1 | . | 0.2 | 0.3 | 117.0* | -22.5 | 1.5
COc1ccc(S(=O)(=O)N2CC[C@@H]3[C@H]2c2cc(-c4ccccc4F)ccc2N(C)[C@H]3CO)cc1 | 14.8 | -0.2 | 0.0 | 25.5* | . | -8.5
CC(C)NC(=O)N1[C@@H](CO)[C@@H](c2ccccc2)C12CN(C(=O)c1ccccn1)C2 | 3.5 | . | 0.0 | 13.6 | -4.7 | .
O=C(c1cccc(S(=O)(=O)N2CCOCC2)c1)N1CCN(S(=O)(=O)c2cccc([N+](=O)[O-])c2)CC1 | -2.3 | . | -0.1 | -10.3 | -2.9 | -2.2
C[C@H](CO)N1C[C@H](C)[C@@H](CN(C)Cc2ccc(Cl)c(Cl)c2)Oc2ccc(NS(=O)(=O)c3ccc(Cl)cc3)cc2CC1=O | -6.4 | 0.1 | 0.2 | -15.6 | 24.5* | 2.8
Cc1ccc(C)c(CSC2=NN3CCCC(=O)N=C3S2)c1 | -9.1 | 0.1 | 18.8* | -0.8 | -3.9 | 13.4
CN(C)CC#Cc1ccc([C@H]2[C@@H](CO)N(C(=O)C3CCCC3)[C@H]2C#N)cc1 | -5.2 | 0.1 | -0.1 | -0.2 | 4.3 | -8.2
COc1ccc(OC(=O)N(C)C[C@@H]2OCc3cn(nn3)CCCC(=O)N([C@@H](C)CO)C[C@@H]2C)cc1 | -3.6 | 0.1 | -0.2 | 0.6 | -5.5 | 4.7
COCCNC(=O)c1cc2c(c(-c3cccc(C4=CCCC4)c3)n1)[C@@H](CCO)N([S@](=O)C(C)(C)C)C2 | -20.5 | 0.9 | 0.1 | -7.8 | 10.8 | 0.8
C[C@@H](CN1C2=NC[C@H](Cc3ccccc3)N2C[C@H]1Cc1ccc(O)cc1)NC(=O)CCC1CCCCC1 | 2.9 | 0.0 | 0.0 | 40.8* | -0.5 | 0.7
COc1ccccc1C(=O)NCC1(c2ccccc2)CCCC1 | 6.3 | 43.1* | 0.2 | -6.5 | -4.4 | -3.4
CC(=O)N1CCN(C(=O)c2ccc(OC3CCN(Cc4ccccn4)CC3)cc2)CC1 | -2.0 | -0.1 | -0.1 | 18.5 | -1.4 | 2.5
Cc1ccc(CNC(=O)COC(=O)c2cccnc2Cl)cc1 | 3.3 | 43.3* | 0.1 | -1.8 | . | 17.2
CC(=O)N1CCC2(CC1)C/C(=N\NC(=S)Nc1ccccc1C)c1cc(O)ccc1O2 | -9.7 | -0.2 | 0.2 | 3.7 | 20.8* | 6.2
C[C@@H]1CN([C@@H](C)CO)S(=O)(=O)c2ccc(-c3ccccc3)cc2O[C@@H]1CN(C)Cc1cccc(F)c1 | -7.1 | -0.1 | -1.1 | -10.2 | 3.6 | -6.7
C[C@@H]1CN([C@H](C)CO)S(=O)(=O)c2ccc(C3=CCCC3)cc2O[C@H]1CN(C)S(=O)(=O)c1cn(C)cn1 | -13.9 | 0.0 | 0.0 | 0.5 | -1.4 | -6.0
CC(C)(C)c1ccc(C(=O)N2[C@H](COCc3ccccc3)C=CS2(=O)=O)cc1 | -23.5 | -0.2 | 0.5 | 0.5 | 19.6* | .
CCCCOc1ccc(C(=O)N/N=C/c2ccc(OCCN3CCCCC3)c(OC)c2)cc1 | -3.2 | . | -0.1 | 32.2* | 0.1 | 12.6
Cc1cc(C)n2nc(C(=O)Nc3ccc4c(c3)CCC4)nc2n1 | 3.8 | -0.2 | 0.0 | 2.3 | 15.0* | -6.9
COc1cc(CCCN2CCNC[C@@H]2c2ccccc2)cc(OC)c1OC | -1.4 | -0.1 | 0.6 | 70.2* | . | 11.7
Oc1ccc(CN2CCCCC2)c2cccnc12 | . | 0.2 | . | 0.4 | 0.5 | 79.7*
CCOC(=O)c1c(C)[nH]c(C)c1C(=O)COC(=O)c1cc2ccccc2cc1O | 0.9 | 0.1 | 0.2 | 4.5 | 111.6* | -4.3
C[C@H]1CN([C@@H](C)CO)C(=O)CCCn2cc(nn2)CO[C@H]1CN(C)C(=O)CCC(F)(F)F | -9.0 | . | 0.2 | . | . | .
SMILES | FN deposition inh | FGF22 binding | XiGFP reactiv | DENV2 CPE | SIRT5 block | ARNT TACC3 PPI
COc1ccc(S(=O)(=O)N(C)C[C@@H]2Oc3c(NC(=O)C4CCOCC4)cccc3C(=O)N([C@@H](C)CO)C[C@@H]2C)cc1 | -6.3 | -0.3 | -0.4 | 8.5 | -0.7 | -8.3
NS(=O)(=O)c1cccc2c1c([N+](=O)[O-])cc1nc(O)c(O)nc12 | -3.7 | -0.3 | 0.0 | 17.0 | 16.1* | 10.9
C[C@@H]1CCCCO[C@H](CN(C)S(C)(=O)=O)[C@H](C)CN([C@@H](C)CO)C(=O)c2cc(NC(=O)Nc3ccc(C(F)(F)F)cc3)ccc2O1 | . | . | -0.8 | . | . | .
Oc1ccc(Cc2ccccc2)c2cccnc12 | 4.9 | 0.0 | 1.4 | -8.7 | . | .
COc1cccc(-c2ccc3c(c2)[C@H]2[C@H](CCN2C(=O)c2ccc(F)cc2)[C@H](CO)N3)c1 | 4.6 | -0.1 | 0.1 | -19.1 | 4.4 | 12.0
O=C1c2ccccc2C(=O)c2c(Nc3ccc(CCO)cc3)ccc(O)c21 | -0.9 | -0.4 | 0.3 | -4.3 | -0.3 | -19.0
C[C@@H](NC(=O)C[C@@H]1C[C@@H]2c3cc(NC(=O)c4ccc5c(c4)OCO5)ccc3O[C@@H]2[C@H](CO)O1)c1ccccc1 | . | 0.1 | 0.0 | 4.9 | 15.4* | 0.7
CC(C)NC(=S)N/N=C/c1cc(Br)ccc1O | 10.8 | . | 0.9 | . | . | 53.5*
C[C@H]1CN([C@@H](C)CO)C(=O)Cc2cc(NC(=O)C3CC3)ccc2O[C@H]1CN(C)Cc1ccc(Cl)c(Cl)c1 | . | -0.2 | -0.1 | 0.8 | 5.0 | 46.0*
O=C(c1cc([N+](=O)[O-])cc([N+](=O)[O-])c1)N1CCCc2ccccc21 | -1.9 | 43.1* | -0.2 | -1.4 | -2.7 | -4.9
CN(C)C(=O)c1cccc(-c2ccc3c(c2)[C@H]2[C@H](CCN2C(=O)C2CCC2)[C@H](CO)N3)c1 | -5.0 | . | 0.1 | 3.0 | 7.9 | .
CCN(CC)C(=O)C1CCN(Cc2cn(C)nc2-c2ccc(Oc3ccccc3)cc2)CC1 | 3.1 | 0.0 | 0.0 | -3.1 | -3.7 | 6.7
CCC(C)(C)C1CCc2[nH]nc(C(=O)NCc3ccccn3)c2C1 (configuration not stated) | -1.2 | -0.1 | 0.0 | 77.0* | -3.5 | 12.6
O=C(O)C(Cc1ccccc1)N1C(=O)/C(=C/C=C/c2ccco2)SC1=S (configuration not stated) | 2.7 | -0.1 | -0.3 | 6.3 | 44.9* | 2.3
COc1ccc(C)cc1S(=O)(=O)N(C)CC(=O)N1CCC(C(N)=O)CC1 | -6.5 | 43.0* | 0.0 | -5.6 | 0.4 | .
COc1ccccc1S(=O)(=O)N[C@H]1CC[C@H](CCNC(=O)C2CCOCC2)O[C@@H]1CO | . | -0.4 | -0.2 | -6.4 | 3.3 | 3.6
COc1ccc(CN(C)C[C@@H]2Oc3ccc(NC(=O)Cc4ccccc4)cc3C(=O)N([C@@H](C)CO)C[C@H]2C)cc1 | . | 0.1 | 0.1 | -3.0 | 2.9 | -6.6
COC(C(=O)N/N=C(\C)c1ccc(O)cc1)c1ccccc1 (configuration not stated) | -1.5 | 0.0 | 0.1 | -0.7 | -0.5 | 0.5

Screening data deposited in PubChem by Broad Institute.
